In ChEMBL document CHEMBL3259753, “Synthesis, structure-activity relationships and biological evaluation of dehydroandrographolide and andrographolide derivatives as novel anti-hepatitis B virus agents” (Bioorg Med Chem Lett, 2014):

How the values were obtained:
[1] = Selectivity index, ratio of CC50 for human HepG2.2.15 cells to IC50 for HBV infected in human HepG2.2.15 cells assessed as inhibition of DNA replication; type: functional
[2] = Cytotoxicity against human HepG2.2.15 cells by MTT assay; type: cell-based, HepG2 2.2.15
[3] = Selectivity index, ratio of CC50 for human HepG2.2.15 cells to IC50 for HBV infected in human HepG2.2.15 cells assessed as inhibition of hepatitis B surface antigen secretion; type: functional
Hepatitis B virus [4] = assay: Antiviral activity against HBV infected in human HepG2.2.15 cells assessed as inhibition of hepatitis B surface antigen secretion by ELISA; type: functional, organism-based; settings: HepG2 2.2.15
Hepatitis B virus [5] = assay: Antiviral activity against HBV infected in human HepG2.2.15 cells assessed as inhibition of DNA replication; type: functional, organism-based; settings: HepG2 2.2.15
Hepatitis B virus [6] = assay: Antiviral activity against HBV infected in human HepG2.2.15 cells assessed as inhibition of hepatitis B e antigen secretion by ELISA; type: functional, organism-based; settings: HepG2 2.2.15
[7] = Selectivity index, ratio of CC50 for human HepG2.2.15 cells to IC50 for HBV infected in human HepG2.2.15 cells assessed as inhibition of hepatitis B e antigen secretion; type: functional
[8] = Octanol-water partition coefficient, log P of the compound at 30 degC by HPLC analysis; type: physicochemical
In short: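 Shake-flask method: solutes equilibrated between octanol and water. Compound concentration in the octanol phase determined by HPLC. LogP determined at 30 °C.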

Row | SMILES | IC50 (Hepatitis B virus [4]) [µM] | IC50 (Hepatitis B virus [5]) [µM] | IC50 (Hepatitis B virus [6]) [µM] | logP ([8]; read-out: logP) | logP [8] | Ratio CC50/IC50 [1] | CC50 [2] [µM] | Ratio CC50/IC50 [3] | Ratio CC50/IC50 [7]
1 | C[C@]1(CO)[C@H]2CC[C@@]3(CO3)[C@@H](/C=C/C3=CCOC3=O)[C@]2(C)CC[C@H]1O | 1290 | 78 | – | – | – | 23.6 | 1840 | 1.4 | –
2 | C=C1CC[C@H]2[C@@](C)(CCC(=O)[C@@]2(C)C=O)[C@@H]1C/C=C1/C(=O)OC[C@H]1O | 951 | 51.3 | 815 | – | – | 3 | 155 | – | –
3 | C=C1CC[C@@H]2[C@](C)(COC(=O)/C=C/c3ccccc3)[C@H](O)CC[C@@]2(C)[C@@H]1/C=C/C1=CCOC1=O | 18 | 14.6 | 28.9 | – | – | 15.5 | 183 | 10.2 | 6.3
4 | C=C1CC[C@@H]2[C@](C)(COC(=O)/C=C/c3cc(OC)c(OC)c(OC)c3)[C@H](O)CC[C@@]2(C)[C@@H]1/C=C/C1=CCOC1=O | – | 10.3 | 201 | 1.78 | – | >165.1 | > 1710 | – | >8.5
5 | C=C1CC[C@@H]2[C@](C)(COC(=O)/C=C/c3cccc(Cl)c3)[C@H](O)CC[C@@]2(C)[C@@H]1/C=C/C1=CCOC1=O | 207 | 136 | 59.8 | – | – | – | 147 | – | 2.5
6 | C=C1CC[C@@H]2[C@](C)(COC(=O)c3cccnc3)[C@H](O)CC[C@@]2(C)[C@@H]1/C=C/C1=CCOC1=O | 40 | 22.1 | 63.5 | – | – | 5.1 | 113 | 2.8 | 1.8
7 | C=C1CC[C@@H]2[C@](C)(COC(=O)c3cccnc3OC)[C@H](O)CC[C@@]2(C)[C@@H]1/C=C/C1=CCOC1=O | > 2310 | > 584 | 217 | – | – | – | 1340 | – | 6.2
8 | C=C1CC[C@@H]2[C@](C)(COC(=O)c3ccco3)[C@H](O)CC[C@@]2(C)[C@@H]1/C=C/C1=CCOC1=O | 19.2 | 9.3 | 77.5 | – | – | 9.9 | 92 | 4.6 | 1.2
9 | C=C1CC[C@@H]2[C@](C)(COC(=O)c3cccs3)[C@H](O)CC[C@@]2(C)[C@@H]1/C=C/C1=CCOC1=O | 162 | 22.1 | 29.2 | – | – | 25.2 | 557 | 3.4 | 19.1
10 | C=C1CC[C@@H]2[C@](C)(COC(=O)c3cc(=O)c4ccccc4o3)[C@H](O)CC[C@@]2(C)[C@@H]1/C=C/C1=CCOC1=O | – | 36.6 | 177 | – | – | 4.7 | 171 | – | 1
11 | C=C1CC[C@@H]2[C@](C)(COC(=O)c3cccs3)[C@H](OC(=O)c3cccs3)CC[C@@]2(C)[C@@H]1/C=C/C1=CCOC1=O | 1450 | 185 | 822 | – | – | >8.3 | > 1540 | >1 | >1.8
12 | C=C1CC[C@@H]2[C@](C)(COC(=O)c3cccs3)[C@H](O)CC[C@@]2(C)[C@@H]1C/C=C1\C=COC1=O | 121 | 23.5 | 19.7 | – | – | 104.9 | 2470 | 20.3 | 125
13 | C=C1CC[C@@H]2[C@](C)(COC(C)=O)[C@H](O)CC[C@@]2(C)[C@@H]1C/C=C1\C=COC1=O | 280 | 44.1 | 289 | – | – | 7.6 | 334 | 1.2 | 1.1
14 | C=C1CC[C@@H]2[C@](C)(COC(=O)CCCC)[C@H](O)CC[C@@]2(C)[C@@H]1C/C=C1\C=COC1=O | 565 | 69.5 | 2230 | – | – | 3.2 | 225 | – | –
15 | C=C1CC[C@@H]2[C@](C)(CO)[C@H](OC(=O)/C=C/c3cc(OC)c(OC)c(OC)c3)CC[C@@]2(C)[C@@H]1C/C=C1\C=COC1=O | 753 | 53.1 | 518 | – | – | 3 | 211 | – | –
16 | C=C1CC[C@@H]2[C@](C)(COC(C)=O)[C@H](OC(C)=O)CC[C@@]2(C)[C@@H]1C/C=C1\C=COC1=O | 251 | 39.6 | 260 | – | – | 7.6 | 297 | 1.2 | 1.1
17 | C=C1CC[C@@H]2[C@](C)(COC(=O)c3ccccc3C(=O)O)[C@H](OC(=O)c3ccccc3C(=O)O)CC[C@@]2(C)[C@@H]1C/C=C1\C=COC1=O | – | 22 | 218 | – | – | >92.8 | > 2040 | – | >9.4
18 | C=C1CC[C@@H]2[C@](C)(C=O)[C@H](O)CC[C@@]2(C)[C@@H]1/C=C/C1=CCOC1=O | 1840 | 13.4 | 1950 | – | – | 9.1 | 122 | – | –
19 | C=C1CC[C@H]2[C@@](C)(CCC(=O)[C@@]2(C)C=O)[C@@H]1C/C=C1\C=COC1=O | 518 | 169 | – | – | – | 5.7 | 964 | 1.9 | –
20 | C=C1CC[C@@H]2[C@](C)(CO)[C@H](O)CC[C@@]2(C)[C@@H]1/C=C/C1=CC(CO)(CO)OC1=O | 74 | 154 | 860 | – | – | 6.2 | 954 | 13 | 1.1
21 | C=C1CC[C@@H]2[C@](C)(CO)[C@H](O)CC[C@@]2(C)[C@@H]1/C=C/C1=CCOC1=O | – | 22.6 | – | – | 1.44 | 8.7 | 197 | – | –
22 | C=C1CC[C@@H]2[C@](C)(CO)[C@H](O)CC[C@@]2(C)[C@@H]1C/C=C1/C(=O)OC[C@H]1O [ANDROGRAPHOLIDE] | – | 54.1 | – | 0.52 | – | 3.7 | 198 | – | –
23 | C[C@H](Cn1cnc2c(N)ncnc21)OCP(=O)(O)O [TENOFOVIR ANHYDROUS] | 1390 | 0.71 | – | – | – | >2417.3 | > 1720 | >1.2 | >1.4

Further lines, with some results ahead:

Row | IC50 (Hepatitis B virus [4]) [µM] | IC50 (Hepatitis B virus [5]) [µM] | IC50 (Hepatitis B virus [6]) [µM] | logP ([8]; read-out: logP) | logP [8] | SMILES | Ratio CC50/IC50 [1] | CC50 [2] [µM] | Ratio CC50/IC50 [3] | Ratio CC50/IC50 [7]
24 | > 1140 | 16.3 | > 974 | – | – | C=C1CC[C@@H]2[C@](C)(COC(=O)c3cccnc3)[C@H](O)CC[C@@]2(C)[C@@H]1C/C=C1\C=COC1=O | 126 | 2050 | – | –
25 | 880 | 20.6 | 123 | – | – | C=C1CC[C@@H]2[C@](C)(COC(=O)c3ccccc3)[C@H](O)CC[C@@]2(C)[C@@H]1C/C=C1\C=COC1=O | 4 | 82 | – | –
26 | 1320 | 39.4 | 293 | – | – | C=C1CC[C@@H]2[C@](C)(COC(=O)c3ccccc3C(=O)O)[C@H](O)CC[C@@]2(C)[C@@H]1C/C=C1\C=COC1=O | 11.4 | 450 | – | 1.5
27 | 466 | 30.7 | 1170 | – | – | C=C1CC[C@@H]2[C@](C)(CO)[C@H](OC(=O)/C=C/c3ccccc3)CC[C@@]2(C)[C@@H]1C/C=C1\C=COC1=O | 5.8 | 179 | – | –
28 | 261 | 38.4 | 714 | – | – | C=C1CC[C@@H]2[C@](C)(CO)[C@H](OC(=O)c3cccnc3)CC[C@@]2(C)[C@@H]1C/C=C1\C=COC1=O | 8.8 | 337 | 1.3 | –
29 | 777 | 25.2 | 586 | – | – | C=C1CC[C@@H]2[C@](C)(CO)[C@H](OC(=O)c3ccco3)CC[C@@]2(C)[C@@H]1C/C=C1\C=COC1=O | 1.7 | 42 | – | –
30 | 41 | 8.1 | > 2200 | – | – | C=C1CC[C@@H]2[C@](C)(CO)[C@H](OC(=O)c3cccs3)CC[C@@]2(C)[C@@H]1C/C=C1\C=COC1=O | 31.8 | 257 | 6.2 | –
31 | 877 | 21.6 | 118 | – | – | C=C1CC[C@@H]2[C@](C)(CO)[C@H](OC(=O)c3ccccc3)CC[C@@]2(C)[C@@H]1C/C=C1\C=COC1=O | 4.8 | 103 | – | –
32 | 318 | 44.4 | 241 | – | – | C=C1CC[C@@H]2[C@](C)(CO)[C@H](OC(C)=O)CC[C@@]2(C)[C@@H]1C/C=C1\C=COC1=O | 19.6 | 872 | 2.7 | 3.6
33 | 625 | 69.8 | 208 | – | – | C=C1CC[C@@H]2[C@](C)(CO)[C@H](OC(=O)CCCC)CC[C@@]2(C)[C@@H]1C/C=C1\C=COC1=O | 1.82 | 126 | – | –
34 | 1640 | – | 1220 | – | – | C=C1CC[C@@H]2[C@](C)(COC(=O)c3cccs3)[C@H](OC(=O)c3cccs3)CC[C@@]2(C)[C@@H]1C/C=C1\C=COC1=O | – | 1370 | – | 1.1
